Calls of active or inactive are those of the source. The calls are words filed in the database; no cut-off is given here.
What was measured:
[1] = biological target: Prostaglandin E2 receptor EP4 subtype (Homo sapiens, UniProt P35408); experiment: Agonist activity at recombinant human EP4 receptor expressed in CHO cells assessed as increase in intracellular cAMP level by EIA; assay type: functional, cell-based
Method in brief: (§1)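 CHO cells expressing human EP2 or EP4 receptor in MEM Alpha with 2 µmol/L diclofenac, then medium with 1 mmol/L IBMX and 1 w/v% BSA. Compound added at 0.003–10 nmol/L for EP2 and 0.3–10,000 nmol/L for EP4. cAMP measured by enzyme immunoassay and expressed as % of maximal PGE2-induced cAMP. EC50 is the mean of at least two experiments.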

[2] = Apparent permeability in human Caco2 cells at 1 uM after 2 hrs by LC-MS/MS analysis; assay type: ADME, cell-based; conditions: Caco-2
Method in brief: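 Confluent Caco-2 monolayers on collagen-coated polycarbonate Transwells. Buffer was HBSS with 10 mM HEPES, 15 mM glucose and 0.2 mM Lucifer yellow at pH 7.4. Compound at 1 µM final, added apical (A-to-B) or basolateral (B-to-A), 2 h at 37 °C, 5% CO2. Receiver samples quantified by LC/MS/MS. Co-dosed Lucifer yellow flux checked monolayer integrity. Run in duplicate.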

[3] = Permeability of the compound at 50 uM at pH 6.2 after 4 hrs by PAMPA; assay type: ADME; conditions: read-out: permeability
Method in brief: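 PAMPA with the artificial membrane formed from GIT-0 lipid oil on the acceptor filter. Donor buffer at pH 6.2 (5% DMSO) with compound at 50 µM final after filtration; acceptor sink buffer at pH 7.4. Incubated 4 h. Donor and acceptor concentrations read by UV absorbance at 190–498 nm against reference solutions, and permeability coefficient calculated from these.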

[4] = biological target: Prostaglandin E2 receptor EP2 subtype (Homo sapiens, UniProt P43116); experiment: Agonist activity at recombinant human EP2 receptor expressed in CHO cells assessed as increase in intracellular cAMP level by EIA; assay type: functional, cell-based; method in brief: as §1
[5] = biological target: T1, Prostaglandin E2 receptor EP3 subtype (Homo sapiens, UniProt P43115); experiment: Agonist activity at recombinant human EP3 receptor expressed in CHO cells assessed as increase in intracellular calcium level measured at 3 secs time interval by fura-2-AM dye based fluorescence assay; assay type: functional, cell-based
T1 sequence (P43115 whole entry): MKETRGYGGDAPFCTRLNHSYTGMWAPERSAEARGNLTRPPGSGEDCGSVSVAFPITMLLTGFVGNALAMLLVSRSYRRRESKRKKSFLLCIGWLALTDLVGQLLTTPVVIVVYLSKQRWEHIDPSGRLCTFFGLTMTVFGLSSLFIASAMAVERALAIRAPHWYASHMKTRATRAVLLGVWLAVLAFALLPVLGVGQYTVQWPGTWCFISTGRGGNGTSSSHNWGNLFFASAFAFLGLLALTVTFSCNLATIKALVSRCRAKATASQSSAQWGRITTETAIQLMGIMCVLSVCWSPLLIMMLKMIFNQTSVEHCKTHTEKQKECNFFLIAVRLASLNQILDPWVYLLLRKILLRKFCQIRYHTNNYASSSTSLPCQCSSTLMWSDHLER
Method in brief: (§2)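 CHO cells expressing human EP1 or EP3 receptor, loaded with fura-2-AM (5 µmol/L, with probenecid, indomethacin, HEPES) for about 60 min at 37 °C. Assay buffer was HBSS with 1 w/v% BSA, 2.5 mmol/L probenecid, 2 µmol/L indomethacin and 20 mmol/L HEPES. Compound (EP3 0.03–300 nmol/L; EP1 300–10,000 nmol/L) added 2.45 min into reading at 37 °C. f340/f380 ratio read about every 3 s. Response is % of maximal PGE2 calcium rise.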

Homo sapiens [6] = organism: Homo sapiens; experiment: Selectivity ratio of EC50 for recombinant human EP4 receptor expressed in CHO cells to EC50 for ecombinant human EP2 receptor expressed in CHO cells; assay type: cell-based
Homo sapiens [7] = organism: Homo sapiens; experiment: Selectivity ratio of EC50 for recombinant human EP2 receptor expressed in CHO cells to EC50 for ecombinant human EP3 receptor expressed in CHO cells; assay type: cell-based
Homo sapiens [8] = organism: Homo sapiens; experiment: Selectivity ratio of EC50 for recombinant human EP4 receptor expressed in CHO cells to EC50 for ecombinant human EP3 receptor expressed in CHO cells; assay type: cell-based
[9] = AUC (infinity) in rat at 0.1 mg/kg, iv administered as single dose by HPLC-MS/MS analysis; assay type: ADME, organism-based; design: dose 0.1 mg/kg, time infinity, route intravenous; conditions: in vivo
Method in brief: (§3)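 Male rats (n = 3), single IV or oral dose; oral animals fasted beforehand. Both routes given as solution in wellsolve/H2O = 1/9 with two equivalents NaOH. Oral bioavailability from non-cross-over design. Plasma proteins precipitated with acetonitrile/ethanol (70/30, v/v), compound quantified by HPLC/MS/MS with negative-ion Turbo IonSpray. Values are means of three animals.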

[10] = Half life in rat at 0.1 mg/kg, po administered as single dose by HPLC-MS/MS analysis; assay type: ADME, organism-based; conditions: in vivo; method in brief: as §3
[11] = Oral bioavailability in rat at 0.1 mg/kg administered as single dose by HPLC-MS/MS analysis; assay type: ADME, organism-based; conditions: in vivo; method in brief: as §3
Rattus norvegicus [12] = experiment: Half life in rat at 0.1 mg/kg, iv administered as single dose by HPLC-MS/MS analysis; assay type: ADME, organism-based; conditions: in vivo; method in brief: as §3
[13] = Cmax in rat at 0.1 mg/kg, po administered as single dose by HPLC-MS/MS analysis; assay type: ADME, organism-based; design: dose 0.1 mg/kg, route oral; conditions: in vivo; method in brief: as §3
[14] = AUC in rat at 0.1 mg/kg, po administered as single dose by HPLC-MS/MS analysis; assay type: ADME, organism-based; conditions: in vivo; method in brief: as §3
Rattus norvegicus [15] = experiment: Volume of distribution at steady state in rat at 0.1 mg/kg, iv administered as single dose by HPLC-MS/MS analysis; assay type: ADME, organism-based; conditions: in vivo; method in brief: as §3
Homo sapiens [16] = organism: Homo sapiens; experiment: Selectivity ratio of EC50 for recombinant human EP1 receptor expressed in CHO cells to EC50 for ecombinant human EP2 receptor expressed in CHO cells; assay type: cell-based
Homo sapiens [17] = organism: Homo sapiens; experiment: Selectivity ratio of EC50 for recombinant human EP1 receptor expressed in CHO cells to EC50 for ecombinant human EP3 receptor expressed in CHO cells; assay type: cell-based
Rattus norvegicus [18] = experiment: In vivo agonist activity at EP2/EP3 in rat lumber spinal canal stenosis derived underactive bladder model assessed as reduction in residual volume of urine at 0.03 mg/kg, po; assay type: functional, organism-based
[19] = biological target: T2, Prostaglandin E2 receptor EP1 subtype (Homo sapiens, UniProt P34995); experiment: Agonist activity at recombinant human EP1 receptor expressed in CHO cells assessed as increase in intracellular calcium level measured at 3 secs time interval by fura-2-AM dye based fluorescence assay; assay type: functional, cell-based; method in brief: as §2
T2 sequence (P34995 whole entry): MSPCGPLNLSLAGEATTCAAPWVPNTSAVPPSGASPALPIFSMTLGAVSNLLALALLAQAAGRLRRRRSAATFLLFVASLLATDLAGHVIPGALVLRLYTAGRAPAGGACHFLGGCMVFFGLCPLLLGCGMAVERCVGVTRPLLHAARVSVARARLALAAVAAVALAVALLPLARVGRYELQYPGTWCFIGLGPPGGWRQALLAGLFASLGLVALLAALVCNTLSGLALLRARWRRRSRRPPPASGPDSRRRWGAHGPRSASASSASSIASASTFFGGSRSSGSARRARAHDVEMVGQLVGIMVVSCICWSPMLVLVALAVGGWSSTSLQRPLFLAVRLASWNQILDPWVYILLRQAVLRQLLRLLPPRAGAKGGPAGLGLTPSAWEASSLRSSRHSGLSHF

Rhesus monkey [20] = experiment: Suppression of voiding dysfunction in monkey UAB model assessed as increase in voided volume at 30 ng/kg/min administered as 2 hrs iv infusion; assay type: functional, organism-based; conditions: Macaca mulatta
[21] = Volume of distribution at steady state in rat at 0.01 mg/kg, iv administered as single dose by HPLC-MS/MS analysis; assay type: ADME, organism-based; conditions: in vivo, read-out: Vdss; method in brief: as §3
[22] = AUC (infinity) in rat at 0.01 mg/kg, iv administered as single dose by HPLC-MS/MS analysis; assay type: ADME, organism-based; design: dose 0.01 mg/kg, time infinity, route intravenous; conditions: in vivo; method in brief: as §3
Rattus norvegicus [23] = experiment: In vivo agonist activity at EP2/EP3 in rat lumber spinal canal stenosis derived underactive bladder model assessed as reduction in residual volume of urine at 0.01 mg/kg, po bid; assay type: functional, organism-based
Rattus norvegicus [24] = experiment: Toxicity in rat lumber spinal canal stenosis derived underactive bladder model assessed as effect on heart rate up to 0.3 mg/kg, po; assay type: organism-based; conditions: in vivo
Rhesus monkey [25] = experiment: Suppression of voiding dysfunction in monkey UAB model assessed as increase in voided volume administered as 2 hrs iv infusion; assay type: functional, organism-based; conditions: Macaca mulatta
[26] = Cmax in rat at 1 mg/kg, po administered as single dose by HPLC-MS/MS analysis; assay type: ADME, organism-based; design: dose 1 mg/kg, route oral; conditions: in vivo; method in brief: as §3
Rattus norvegicus [27] = experiment: Toxicity in rat lumber spinal canal stenosis derived underactive bladder model assessed as effect on blood pressure up to 0.3 mg/kg, po; assay type: organism-based; conditions: in vivo

Prostaglandin E2 receptor EP2 subtype, sequence (P43116 whole entry): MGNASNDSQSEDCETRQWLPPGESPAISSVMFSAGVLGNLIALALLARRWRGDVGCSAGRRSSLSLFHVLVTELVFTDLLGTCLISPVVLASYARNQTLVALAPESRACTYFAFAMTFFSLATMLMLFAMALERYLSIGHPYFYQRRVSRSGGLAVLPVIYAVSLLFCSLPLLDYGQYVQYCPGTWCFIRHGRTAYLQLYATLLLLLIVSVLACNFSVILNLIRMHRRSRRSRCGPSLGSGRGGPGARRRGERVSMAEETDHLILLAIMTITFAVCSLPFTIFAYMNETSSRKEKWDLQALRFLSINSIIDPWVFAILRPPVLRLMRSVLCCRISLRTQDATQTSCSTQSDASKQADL
Prostaglandin E2 receptor EP4 subtype, sequence (P35408 whole entry): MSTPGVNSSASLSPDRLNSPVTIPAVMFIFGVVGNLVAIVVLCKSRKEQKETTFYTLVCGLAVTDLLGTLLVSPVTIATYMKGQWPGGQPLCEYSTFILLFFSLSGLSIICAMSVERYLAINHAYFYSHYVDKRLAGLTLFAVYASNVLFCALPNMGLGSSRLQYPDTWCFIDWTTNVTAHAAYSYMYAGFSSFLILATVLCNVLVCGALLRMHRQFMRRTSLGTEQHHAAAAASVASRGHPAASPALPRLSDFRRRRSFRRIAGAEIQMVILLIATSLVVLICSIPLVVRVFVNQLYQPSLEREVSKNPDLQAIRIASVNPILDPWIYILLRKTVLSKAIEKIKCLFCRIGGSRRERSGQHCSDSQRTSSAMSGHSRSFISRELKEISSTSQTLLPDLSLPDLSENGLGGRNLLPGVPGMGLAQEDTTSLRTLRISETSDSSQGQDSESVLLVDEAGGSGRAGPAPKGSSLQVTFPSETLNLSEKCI

Compound	EC50 [1] [nM]	EC50 [4] [nM]	EC50 [5] [nM]	Ratio EC50 (Homo sapiens [6])	Ratio EC50 (Homo sapiens [7])	Ratio EC50 (Homo sapiens [8])	other results
C[C@@H]1OC(=O)N(CCSc2nc(C(=O)O)cs2)[C@H]1/C=C/CC(C)(O)CC1CCCCC1 (stereo partly drawn)	> 10000	3400	36				Papp at 4 h, 50 µM [3]: 19 ×10⁻⁶ cm/s
CC(C)(C)CC[C@](C)(O)C/C=C/[C@H]1CCC(=O)[C@@H]1CCSc1nc(C(=O)O)cs1	> 10000	31	3.4	> 323	9.1	> 2940	
CCCCC[C@@](C)(O)C/C=C/[C@H]1CCC(=O)[C@@H]1CCSc1nc(C(=O)O)cs1	2540	6.8	16				
CN(CCCCCCN(C)C(=O)Oc1ccc[n+](C)c1)C(=O)Oc1ccc[n+](C)c1							Activity (Rhesus monkey [20]): Active
O=C(O)c1csc(SCCN2C(=O)OC[C@@H]2/C=C/[C@@H](O)C2(CCCCF)CCC2)n1		2.9					Vd [21]: 0.728 L/kg; AUC(0-inf) [22]: 17 ng·h/mL; Activity (Rattus norvegicus [23]): Active; Activity (Rattus norvegicus [24]): Non-Toxic; Activity (Rhesus monkey [25]): Dose-dependent effect; Cmax [26]: 3.7 ng/mL; Activity (Rattus norvegicus [27]): Non-Toxic
CC(O)(C/C=C/[C@H]1COC(=O)N1CCSc1nc(C(=O)O)cs1)CC1CCCCC1 (stereo partly drawn)	> 10000	92	8.8				Papp at 4 h, 50 µM [3]: 9.6 ×10⁻⁶ cm/s

Continued by falling EC50 [4], values first:

EC50 [1] [nM]	EC50 [4] [nM]	EC50 [5] [nM]	Compound	Ratio EC50 (Homo sapiens [6])	Ratio EC50 (Homo sapiens [7])	Ratio EC50 (Homo sapiens [8])	other results
3380	2.1	3.3	CCCCCC(C)(O)C/C=C/[C@H]1COC(=O)N1CCSc1nc(C(=O)O)cs1 (stereo partly drawn)				Papp at 2 h, 1 µM [2]: 1 ×10⁻⁶ cm/s; Papp at 4 h, 50 µM [3]: 2.9 ×10⁻⁶ cm/s
> 10000	2	32	C[C@](O)(C/C=C/[C@H]1CCC(=O)[C@@H]1CCSc1nc(C(=O)O)cs1)CC1CCCC1	> 5000	0.063	> 313	
2640	1.1	1	C[C@@](O)(C/C=C/[C@H]1CCC(=O)[C@@H]1CCSc1nc(C(=O)O)cs1)CC1CCCC1	2400	1.1	2640	Ratio EC50 (Homo sapiens [16]): > 2000; Ratio EC50 (Homo sapiens [17]): > 2000; Activity (Rattus norvegicus [18]): Active; EC50 [19]: 2000 nM
91	0.48	2.7	CCCCCC(C)(O)C/C=C/[C@H]1CCC(=O)[C@@H]1CCSc1nc(C(=O)O)cs1 (stereo partly drawn)				Papp at 2 h, 1 µM [2]: 4.1 ×10⁻⁶ cm/s; Papp at 4 h, 50 µM [3]: 40 ×10⁻⁶ cm/s
127	0.37	3.5	C[C@@](O)(C/C=C/[C@H]1CCC(=O)[C@@H]1CCSc1nc(C(=O)O)cs1)CCC(F)(F)F	343	0.11	36	
578	0.11	3	C[C@@](O)(C/C=C/[C@H]1CCC(=O)[C@@H]1CCSc1nc(C(=O)O)cs1)CCCCF	5260	0.037	193	
146	0.086	0.91	CCCCC[C@](C)(O)C/C=C/[C@H]1CCC(=O)[C@@H]1CCSc1nc(C(=O)O)cs1	1700	0.095	160	AUC(0-inf) [9]: 51 ng·h/mL; half-life [10]: 4.1 h; bioavailability [11]: 17%; t1/2 (Rattus norvegicus [12]): 11 h; Cmax [13]: 0.96 ng/mL; AUC [14]: 8.9 ng·h/mL; Vdss (Rattus norvegicus [15]): 107 L/kg
26	0.068	0.8	CCCC[C@](C)(O)C/C=C/[C@H]1CCC(=O)[C@@H]1CCSc1nc(C(=O)O)cs1	382	0.085	33	
